Sampled rows, rich in hits. Any-hit rate of the full collection: about 1.9%.
NOD2 RIPK2 PPI: blocks binding of human NOD2 to RIPK2 | inhibition, % at 4.98 µM | O43353 | CHO BLA complementation NOD2-RIPK2, CCF4 ratio | hit rate 0.38% among 360,000; in the data active = inhibition above about 21%;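 also: 0% = vehicle only and 100% = reference blocker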
Target sequence (O43353 whole entry, looked up): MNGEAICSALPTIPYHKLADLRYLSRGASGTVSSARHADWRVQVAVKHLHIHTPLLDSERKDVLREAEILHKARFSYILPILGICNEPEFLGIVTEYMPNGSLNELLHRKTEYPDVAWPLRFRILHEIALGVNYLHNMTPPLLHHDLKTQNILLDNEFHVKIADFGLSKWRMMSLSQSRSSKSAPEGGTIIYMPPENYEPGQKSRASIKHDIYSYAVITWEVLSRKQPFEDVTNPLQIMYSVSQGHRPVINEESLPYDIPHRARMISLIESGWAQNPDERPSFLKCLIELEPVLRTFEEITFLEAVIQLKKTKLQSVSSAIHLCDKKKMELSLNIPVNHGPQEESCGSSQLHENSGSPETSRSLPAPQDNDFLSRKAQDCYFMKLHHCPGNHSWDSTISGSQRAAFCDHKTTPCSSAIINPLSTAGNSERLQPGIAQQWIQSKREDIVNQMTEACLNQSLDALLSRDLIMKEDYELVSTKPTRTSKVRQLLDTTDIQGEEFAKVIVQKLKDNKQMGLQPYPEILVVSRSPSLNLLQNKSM
NTR1 agonist: agonists of human neurotensin receptor NTR1; P30989; activation, % at 20 µM; AID 493036; NTR1-U2OS beta-arrestin-GFP spot imaging, agonist mode; hit rate 0.17% among 330,000;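 active = activation at or above 40% of the spot to cytoplasm intensity ratio, with at least 20 cells analyzed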;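 also: 0% = DMSO without peptide and 100% = 100 nM NTR1 peptide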
TLR4-MyD88 BLA: inhibitors of human TLR4-MyD88 binding | O00206+Q99836 | HeLa CL3-4 TLR4/MyD88 BLA complementation, FRET ratio | inhibition, % at 8.4 µM | hit rate 0.18% among 200,000; in the data active = inhibition above about 25%;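 also: 0% = vehicle and 100% = reference inhibitor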
MC4R antag cAMP: human MC4R antagonism in cAMP assay; inhibition, % at 6.5 µM; MC4R-expressing cells, MTII-stimulated cAMP, LANCE TR-FRET; AID 540295; hit rate 0.48% among 360,000;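 active = inhibition above its plate's cutoff, the mean of tested wells on that plate plus 3 SD, cut at about 29% in these data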;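 also: 0% = Melanotan II alone and 100% = Melanotan II plus saturating MCL0020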
Target sequence (P32245 whole entry, looked up): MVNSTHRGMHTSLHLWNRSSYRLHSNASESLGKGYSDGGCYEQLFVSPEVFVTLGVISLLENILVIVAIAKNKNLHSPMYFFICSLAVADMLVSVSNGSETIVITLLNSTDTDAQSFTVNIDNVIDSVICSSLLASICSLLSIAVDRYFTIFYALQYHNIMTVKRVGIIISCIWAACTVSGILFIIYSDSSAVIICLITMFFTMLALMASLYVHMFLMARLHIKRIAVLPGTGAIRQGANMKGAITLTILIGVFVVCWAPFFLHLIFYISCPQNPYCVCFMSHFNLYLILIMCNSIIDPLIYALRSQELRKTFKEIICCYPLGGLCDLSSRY
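System: U2OS-MC4R stable cell line; Technique: Eu-cAMP/anti-cAMP TR-FRET, emission 671 nm; Repeats: single well per compound; Also added: Melanotan II; Dosing: one concentration, 6.5 µM nominal; Schedule: 30-min compound, 1-h challenge, 1-h detection, room temperature.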
TLR9-MyD88 block: blocks human TLR9 binding to MyD88; hit rate 0.21% among 340,000; CHO BLA complementation TLR9-MyD88, CCF4 FRET ratio; inhibition, % at 4.98 µM;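 active = inhibition above the mean over all tested compounds plus 3 SD, cut at about 21% in these data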;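 also: 0% = DMSO only wells and 100% = clavulanate BLA inhibitor control wells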
MC4R barr agon: human MC4R agonism via beta-arrestin; U2OS MC4R beta-arrestin complementation, luminescence; percent of melanotan II response, DMSO zero; activation, % at 8.9 µM; hit rate 0.98% among 360,000; AID 540308;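 active = activation above a per-plate cutoff, the mean activation of sample wells on that plate plus 3 SD, cut at about 8% in these data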
TLR4 MyD88 cnf: TLR4-MyD88 interaction inhibition confirmed; HeLa CL3-4 BLA complementation, CCF4 FRET ratio; hit rate 50% among 350; shares compounds with TLR4-MyD88 BLA; inhibition, % at 8.4 µM; AID 941;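 active = mean inhibition across three repeat runs above about 25% carried over from the earlier screen, limit read from the data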;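 also: plate controls were DMSO only for no effect and clavulanic acid blocking BLA at full dose for full effect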
BLA inh HeLa: counter-screen for TLR4-MyD88 inhibitors: beta-lactamase reporter inhibitors; shares compounds with TLR4-MyD88 BLA; inhibition, % at 8.4 µM; hit rate 63% among 350; HeLa BLA reporter, CCF4 FRET ratio;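 active = mean inhibition over three repeats above about 26% taken from the earlier screen, limit read from the data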;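 also: HeLa cells stably expressing beta-lactamase reporter as counterscreen for TLR4-MyD88 inhibitors; 0% = DMSO and 100% = clavulanic acid full inhibition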
NTR1 ag conf: confirmation of agonists of human NTR1 | shares compounds with NTR1 agonist | NTR1-U2OS beta-arrestin-GFP translocation imaging | activation, % at 20 µM | hit rate 38% among 480 | AID 504550;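 active = mean activation at 20 µM of at least 40%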;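 also: 0% = DMSO without peptide and 100% = 100 nM NTR1 peptide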
TLR9-MyD88 conf: TLR9-MyD88 interaction inhibition, confirmation. shares compounds with TLR9-MyD88 block. CHO TLR9/MyD88 BLA complementation, CCF4 FRET ratio. inhibition, % at 4.98 µM. hit rate 51% among 680. AID 540250;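 active = mean inhibition across three repeats above about 21% taken from the earlier screen, limit read from the data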;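 also: blue over green emission ratio reports constitutive TLR9 MyD88 association via BLA complementation; 0% = DMSO vehicle wells and 100% = clavulanate BLA inhibitor wells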
BLA counter-1: beta-lactamase reporter inhibition, counter-screen artifact. CHO-BLA cells, CCF4 FRET ratio, BLA reporter. shares compounds with TLR9-MyD88 block. hit rate 7% among 680. AID 540251. inhibition, % at 4.98 µM;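 active = mean inhibition above a 50% cutoff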;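 also: counterscreen of TLR9-MyD88 hits on CMV-driven BLA in CHO-K1 cells; 0% = DMSO alone and 100% = clavulanate blocking BLA; higher means less blue over green ratio so more BLA blockade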
TLR9 CHO cytotox: CHO cell toxicity counter-screen for TLR9-MyD88 inhibitors. shares compounds with TLR9-MyD88 block. hit rate 39% among 680. inhibition, % at 4.98 µM. TLR9-MyD88 CHO cells cytotoxicity, luminescence; in the data active = inhibition above about 11%
NOD2 RIPK2 conf: NOD2-RIPK2 interaction inhibition confirmed; CHO cells, NOD2-RIPK2 BLA complementation, CCF4 FRET; shares compounds with NOD2 RIPK2 PPI; hit rate 70% among 1,200; inhibition, % at 4.98 µM;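 active = mean inhibition across replicates above a set limit taken from the earlier primary screen, cut at about 21% in these data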;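 also: 0% = DMSO-only wells and the high end = clavulanate BLA-blocked wells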
BLA counter-2: counter-screen for NOD2-RIPK2 interaction inhibitors: BLA reporter. shares compounds with NOD2 RIPK2 PPI. CHO BLA reporter, CCF4 FRET ratio, counterscreen. inhibition, % at 4.98 µM. hit rate 57% among 1,200. AID 624371;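 active = mean inhibition above the low-control mean inhibition plus three low-control SD, cut at about 11% in these data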;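 also: 0% = DMSO only wells and 100% = clavulanate high control wells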
An asterisk follows results filed as active; nt = not tested or not shown.

SMILES | NOD2 RIPK2 PPI | NTR1 agonist | TLR4-MyD88 BLA | MC4R antag cAMP | TLR9-MyD88 block | MC4R barr agon | NTR1 ag conf | others
COC(=O)C(=Cc1ccc(OCc2ccc([N+](=O)[O-])cc2)c(OC)c1)C(=O)OC | 1.8 | 44.7* | -5.0 | 13.0 | 5.6 | -1.9 | 75.1*
COc1cc(OC)cc(-c2c(-c3cccs3)c3cc(-c4cnc(OC)nc4)ccc3n2C)c1 | 10.7 | -0.4 | nt | 4.3 | 6.2 | -1.3 | nt
COC(=O)c1ccc(OC(=O)CS(=O)c2ccccc2[N+](=O)[O-])cc1 (stereo not drawn) | -4.2 | -1.1 | -6.6 | 25.3 | -13.4 | -2.4 | nt
O=c1cc(-c2ccc(O)cc2)oc2cc(O)c(C3OC(CO)C(O)C(O)C3O)c(O)c12 (stereo not drawn) | -7.2 | 40.8* | -8.1 | 4.6 | -2.1 | 0.3 | 52.3*
COc1ccc(S(=O)(=O)Nc2c(NC3CCCCC3)c3ccccc3oc2=O)cc1Cl | -7.2 | 3.8 | nt | -2.9 | -8.5 | -1.4 | nt
COc1cccc(CCOC(=O)c2c(-c3ccsc3)oc3c2C(OC(C)=O)CCC3)c1 (stereo not drawn) | 0.9 | nt | nt | nt | nt | nt | nt
O=[N+]([O-])c1ccccc1-c1ccc(/C=N/n2cnnc2)o1 | 5.5 | 0.5 | 2.1 | -0.4 | -0.3 | -1.5 | nt
CC(=O)c1cccc(Nc2nc(-c3sc(C)nc3C)cs2)c1 | 4.6 | 53.6* | nt | 9.9 | -4.1 | 0.8 | 24.4
CCOC(=O)Cn1c(=N)n(CCOc2ccc(OC)cc2)c2ccccc21 | -3.9 | -0.7 | 2.7 | 1.9 | 5.4 | -1.1 | nt
Oc1ccc(/C=N/Nc2nc(-c3ccc(Cl)cc3)cc(C(F)(F)F)n2)cc1 | 4.0 | 61.2* | -2.3 | 5.8 | -16.8 | 13.8* | 14.9
CC(=O)N1C(=O)C2(NCC(C)N2)c2ccccc21 (stereo not drawn) | 2.1 | nt | nt | 9.1 | nt | 0.3 | nt
COc1ccc(-c2sc3ccccc3c2-c2ccc(OCCN3CCCCC3)cc2)cc1 | -8.0 | 9.1 | nt | 4.7 | -2.3 | -0.6 | nt
O=c1oc2ccccc2cc1-c1nc2c(s1)CCc1ccccc1-2 | 40.1* | 7.5 | 31.4* | 12.8 | 48.7* | 1.7 | nt | TLR4 MyD88 cnf=47.0*;BLA inh HeLa=81.1*;TLR9-MyD88 conf=50.5*;BLA counter-1=57.5*;TLR9 CHO cytotox=-1.6;NOD2 RIPK2 conf=68.6*;BLA counter-2=78.6*
CCOC(=O)C(CC1=CS(=O)(=O)c2ccc(Cl)cc21)(NC(C)=O)C(=O)OCC | 2.4 | nt | nt | 1.8 | 5.5 | -0.3 | nt
CC(=O)c1ccc(N2CCN(CC(=O)NC(=O)NCc3ccccc3)CC2)cc1 | 7.8 | 1.4 | nt | 5.3 | -2.4 | -2.0 | nt
CO/N=C(\c1nonc1N)N1CCN(c2ccc(Cl)cc2[N+](=O)[O-])CC1 | 8.8 | 57.6* | 3.3 | -0.2 | -1.2 | -0.8 | 36.1
Cc1cccc2cc(C#N)c(NCCNC(=O)c3ccccc3)nc12 | 0.5 | nt | nt | -16.9 | -7.7 | 0.0 | nt
CC(O)CNc1nc2ccccc2n1CC(=O)NCCc1ccc(Cl)cc1 (stereo not drawn) | -2.1 | 0.6 | -8.4 | 11.9 | 1.0 | -0.3 | nt
C=C(C)COc1ccc(-c2nc(N)nc(C(F)(F)F)c2-c2ccc(OC)cc2)c(O)c1 | -10.7 | 40.9* | nt | 10.9 | -12.8 | 1.1 | 11.5
O=C(/C(=C/c1ccc(Cl)cc1)c1nc2ccccc2[nH]1)c1cccs1 | 1.0 | 53.5* | 16.1 | 8.7 | 2.1 | -1.7 | 62.5*
COc1cc(NC(=O)CN2C(=O)C(C)N(c3ccc(C)cc3)C2=O)cc(OC)c1 (stereo not drawn) | -3.7 | 0.4 | nt | 2.1 | 10.4 | -1.3 | nt
O=C1Nc2ccc(Br)cc2/C1=C/C1CC=CCC1 (stereo not drawn) | 7.8 | 42.1* | 6.8 | 6.5 | -0.6 | 2.8 | 8.7
Cc1ccc(-n2c(SCC(=O)N(C)C)nnc2-c2ccco2)cc1 | -0.1 | -1.0 | nt | 23.1 | -1.7 | -0.2 | nt
COc1ccc(N2CCN(c3nc(NCCc4ccc(OC)c(OC)c4)nc(OC)n3)CC2)cc1 | -1.0 | 43.6* | 0.9 | 16.8 | -5.1 | 1.8 | 32.1
Cc1cccc(C)c1NC(=O)C(c1ccncc1)n1c(=O)c(-c2ccco2)nc2ccccc21 (stereo not drawn) | -9.3 | nt | nt | nt | nt | nt | nt
SMILES | NOD2 RIPK2 PPI | NTR1 agonist | TLR4-MyD88 BLA | MC4R antag cAMP | TLR9-MyD88 block | MC4R barr agon | NTR1 ag conf | others
Cc1coc2cc3oc(=O)ccc3cc12 | -16.1 | -0.4 | nt | -1.4 | 7.5 | -0.7 | nt
CC(C)Cn1c(N)c(C(=O)CSc2cc(Cl)ccc2Cl)c(=O)n(C)c1=O | nt | 47.7* | -9.5 | nt | nt | nt | 47.1*
O=C1[C@H]2CCC=C[C@H]2[C@H](c2cccc(Br)c2)N1Cc1ccccc1 | -9.3 | 4.7 | nt | 4.5 | 3.5 | 2.5 | nt
CN(C(=O)COc1ccccc1C(=O)NCCOc1ccccc1)c1ccccc1 | 0.2 | 106.8* | -1.9 | 27.2 | -3.8 | 3.5 | 62.7*
CNC(=O)COC(=O)c1ccccc1C(=O)c1ccc(Cl)c([N+](=O)[O-])c1 | 24.5* | nt | 31.6* | 26.0 | 25.4* | -1.6 | nt | TLR4 MyD88 cnf=22.0;BLA inh HeLa=5.3;TLR9-MyD88 conf=23.2*;BLA counter-1=18.5;TLR9 CHO cytotox=7.6;NOD2 RIPK2 conf=52.9*;BLA counter-2=6.8
O=C(CN(c1cccc(C(F)(F)F)c1)S(=O)(=O)c1ccc(Cl)c([N+](=O)[O-])c1)NCc1ccccc1 | -11.6 | 42.9* | 14.1 | 14.0 | -2.9 | -1.3 | -0.2
CC(Sc1nnc(CN2CCCC2)n1Cc1ccccc1)C(=O)Nc1ccc(F)cc1Cl (stereo not drawn) | -2.8 | nt | nt | 7.3 | 0.5 | -3.3 | nt

Bioassay records deposited in PubChem by several laboratories.
